Experimental data published in ChEMBL document CHEMBL1151307, “Effects of tannins from Geum japonicum on the catalytic activity of thrombin and factor Xa of blood coagulation cascade” (J Nat Prod, 1998).
Activity calls are given as the source filed them.

How the values were obtained:
[1] = target: T1, Prothrombin (Bos taurus, UniProt P00735); assay: Inhibition of bovine thrombin-catalyzed hydrolysis of S-2238
Summary of the method: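 Bovine plasma thrombin (0.19 NIH units/mL solution) in 0.05 M Tris with 0.1 M NaCl (pH 7.5) was preincubated with compound for 2 min at 37 °C. S-2238 was added as a 0.66 mM solution to start the reaction. p-Nitroaniline release was followed at 405 nm over 5 min and expressed as % inhibition. IC50 is the concentration that inhibits 50% of initial activity. Mean of three experiments.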

[2] = test system: Plasma; assay: Anticoagulant activity in rabbit plasma assessed as prothrombin time at 2 mM after 2 mins; format: functional, Oryctolagus cuniculus
Summary of the method: (§1)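 Rabbit plasma was preincubated 2 min at 37 °C with compound dissolved in 0.05 M Tris buffer plus Tris/0.1 M NaCl, pH 7.5. Clotting was triggered with thromboplastin-calcium reagent and read on a fibrometer. Clotting time is in seconds, mean ± SD (n = 3-5), with Student's t-test against control. A cut-off of >300 s was scored as no clotting.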

[3] = target: Prothrombin (Bos taurus) (UniProt P00735); assay: Inhibition of bovine thrombin at 200 uM by Lineweaver-Burke plot analysis
Summary of the method: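 Bovine plasma thrombin at a fixed 0.19 NIH units/mL was tested in 0.05 M Tris with 0.1 M NaCl (pH 7.5) at 37 °C, with S-2238 at 0.6 to 1.7 mM. Compound and enzyme were preincubated for under 2 min before substrate was added. Initial rates were plotted as Lineweaver-Burk plots and fitted by linear regression to give the inhibition type and Ki. Mean of three.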

[4] = target: T1, Prothrombin; assay: Inhibition of bovine thrombin-catalyzed hydrolysis of fibrinogen
Summary of the method: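 Compound at various concentrations was preincubated with thrombin (0.05 NIH units/mL solution) for 3 min at 37 °C. The reaction was started with fibrinogen (2 mg/mL solution). Clot turbidity was read at 405 nm for 5 min and velocities were taken as mOD/min. IC50 is the concentration that inhibits 50% of initial activity. Mean of three experiments.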

[5] = test system: Plasma; assay: Anticoagulant activity in rabbit plasma assessed as thrombin time at 2 mM after 2 mins; format: functional, Oryctolagus cuniculus
Summary of the method: (§2)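 Rabbit plasma, 0.05 M Tris buffer and compound in Tris were preincubated for 2 min at 37 °C. Clotting was started with bovine thrombin (3-4 NIH units/mL) and timed on a fibrometer. Clotting time is in seconds, mean ± SD (n = 3-5), with Student's t-test against control. Clotting beyond 300 s was scored as no clotting.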

[6] = test system: Plasma; assay: Anticoagulant activity in rabbit plasma assessed as activated partial thromboplastin time at 2 mM after 2 mins; format: functional, Oryctolagus cuniculus
Summary of the method: (§3)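 Rabbit plasma with test compound in 0.05 M Tris buffer was incubated with APTT reagent for 2 min at 37 °C. Clotting was started with 25 mM CaCl2 and timed on a fibrometer. Clotting time is in seconds, mean ± SD (n = 3-5), compared with control by Student's t-test. Clotting beyond 300 s was scored as no clotting.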

[7] = target: Prothrombin (Bos taurus) (UniProt P00735); assay: Inhibition of bovine thrombin upto 100 uM
Summary of the method: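 Bovine plasma thrombin (0.19 NIH units/mL) in Tris/0.1 M NaCl, pH 7.5, was preincubated 2 min at 37 °C with compound in 0.1% DMSO, which also served as vehicle control. Reaction was started with S-2238 (0.66 mM, as added) and read as the rise in A405 over 5 min. Results are percent inhibition of thrombin activity.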

[8] = target: T1, Prothrombin; assay: Inhibition of bovine thrombin by Lineweaver-Burke plot analysis
Summary of the method: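 Bovine plasma thrombin (0.19 NIH units/mL) was run in 0.05 M Tris/0.1 M NaCl, pH 7.5, at 37 °C. It was preincubated with compound for under 2 min, and the reaction was started with S-2238 at 0.6-1.7 mM. Initial rates were taken as p-nitroaniline release at 405 nm. Inhibition type and Ki came from linear-regression Lineweaver-Burk plots.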

[9] = test system: Plasma; assay: Anticoagulant activity in rabbit plasma assessed as activated partial thromboplastin time at 0.1 mM after 2 mins; format: functional, Oryctolagus cuniculus; conditions: in the assay text read “1 mM” for “0.1 mM”; summary of the method: as §3
[10] = target: T2, Coagulation factor X (Homo sapiens, UniProt P00742); assay: Inhibition of human factor 10a
T2 sequence (P00742 41-179 limits assumed): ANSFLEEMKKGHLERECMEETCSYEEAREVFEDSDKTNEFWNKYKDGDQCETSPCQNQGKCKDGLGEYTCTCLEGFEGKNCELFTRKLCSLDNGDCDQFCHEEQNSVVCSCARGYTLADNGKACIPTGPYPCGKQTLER
T2 sequence (P00742 235-488 limits assumed): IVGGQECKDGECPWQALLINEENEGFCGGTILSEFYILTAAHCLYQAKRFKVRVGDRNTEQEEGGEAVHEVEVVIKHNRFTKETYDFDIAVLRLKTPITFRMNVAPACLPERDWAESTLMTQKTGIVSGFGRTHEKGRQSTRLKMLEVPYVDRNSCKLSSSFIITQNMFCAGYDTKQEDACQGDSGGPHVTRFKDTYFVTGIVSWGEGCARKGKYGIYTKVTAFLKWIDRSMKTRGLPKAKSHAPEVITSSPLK
Summary of the method: (§4)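 Compound and 0.20 mM S-2222 were mixed in 0.05 M Tris/0.1 M NaCl, pH 8.3. Reaction was started with factor Xa (50 ng/mL) and 4-nitroanilide release was read at 405 nm over 5 min at 37 °C. IC50 is the concentration giving 50% inhibition of initial activity, mean ± SD of three experiments. Ki was determined with S-2222 at 0.04-0.20 mM.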

[11] = test system: Plasma; assay: Anticoagulant activity in rabbit plasma assessed as thrombin time at 0.1 mM after 2 mins; format: functional, Oryctolagus cuniculus; conditions: in the assay text read “1 mM” for “0.1 mM”; summary of the method: as §2
[12] = test system: Plasma; assay: Anticoagulant activity in rabbit plasma assessed as activated partial thromboplastin time at 0.5 mM after 2 mins; format: functional, Oryctolagus cuniculus; summary of the method: as §3
[13] = target: T2, Coagulation factor X; assay: Inhibition of human factor 10a-catalyzed hydrolysis of S-2222; summary of the method: as §4
[14] = test system: Plasma; assay: Anticoagulant activity in rabbit plasma assessed as thrombin time at 0.5 mM after 2 mins; format: functional, Oryctolagus cuniculus; summary of the method: as §2
[15] = test system: Plasma; assay: Anticoagulant activity in rabbit plasma assessed as prothrombin time at 0.1 mM after 2 mins; format: functional, Oryctolagus cuniculus; conditions: in the assay text read “1 mM” for “0.1 mM”; summary of the method: as §1
[16] = test system: Plasma; assay: Anticoagulant activity in rabbit plasma assessed as prothrombin time at 0.5 mM after 2 mins; format: functional, Oryctolagus cuniculus; summary of the method: as §1

Compound | IC50 [1] | PT [2] | Activity [3] | IC50 [4] | TT [5] | APTT [6] | Activity [7] | Ki [8] | APTT [9] | Ki [10] | TT [11] | APTT [12] | IC50 [13] | TT [14] | PT [15] | PT [16]
O=C1O[C@H]2[C@H](O)[C@@H](CO)OC(O)[C@@H]2OC(=O)c2cc(O)c(O)c(O)c2-c2c1cc(O)c(O)c2O (stereo not given in full) | > 200000 nM | 10 s | inactive | > 200000 nM | 9.43 s | 39.9 s |  |  |  |  |  |  |  |  |  | 
O=C(OC[C@H]1OC(O)[C@H](OC(=O)c2cc(O)c(O)c(O)c2)[C@@H](O)[C@@H]1O)c1cc(O)c(O)c(O)c1 (stereo not given in full) | > 200000 nM | 11.1 s | inactive | > 200000 nM | 10.7 s | 40.8 s |  |  |  |  |  |  |  |  |  | 
COc1cc(C(=O)OC[C@H]2O[C@@H](OC(=O)c3cc(OC)c(OC)c(OC)c3)[C@H](OC(=O)c3cc(OC)c(OC)c(OC)c3)[C@@H](OC(=O)c3cc(OC)c(OC)c(OC)c3)[C@@H]2OC(=O)c2cc(OC)c(OC)c(OC)c2)cc(OC)c1OC |  |  |  |  |  |  | inactive |  |  |  |  |  |  |  |  | 
O=C1OC[C@@H](O)[C@H]([C@@H]2OC(=O)c3cc(O)c(O)c(O)c3-c3c(O)c(O)c(O)c4c3C(=O)O[C@H]2[C@H]4O)OC(=O)c2cc(O)c(O)c(O)c2-c2c1cc(O)c(O)c2O | 190 nM |  |  | 26 nM |  |  |  | 830 nM | >300 s | 690 nM | >300 s | 31.6 s | 280 nM | 16.2 s | >300 s | 13.9 s
O=C(OC1O[C@@H]2COC(=O)c3cc(O)c(O)c(O)c3-c3c(cc(O)c(O)c3O)C(=O)O[C@H]2[C@H](OC(=O)c2cc(O)c(O)c(O)c2)[C@H]1OC(=O)c1cc(O)c(O)c(O)c1)c1cc(O)c(O)c(O)c1 (stereo not given in full) [TELLIMAGRANDIN II] | 70 nM |  |  | 14 nM |  |  |  | 420 nM | >300 s | 440 nM | >300 s | 45.7 s | 210 nM | 18.7 s | >300 s | 11.9 s
